From ChEMBL document CHEMBL5331128, “Alicyclic Ring Size Variation of 4-Phenyl-2-naphthoic Acid Derivatives as P2Y14 Receptor Antagonists” (J Med Chem, 2023)
One block for each compound: values may come before it. Active and inactive are the calls of the source.

Columns and labels:
[1] = Prodrug conversion in CD-1 mouse plasma assessed as half life of 4-(4-((1S,4S,5S)-2-azabicyclo[2.2.1]heptan-5-yl)phenyl)-7-(4-(trifluoromethyl)phenyl)-2-naphthoic acid at 10 mg/kg,sc and measured upto 24 hrs by LC-MS/MS analysis; assay type: ADME, organism-based; conditions: in vivo
Procedure, shortened: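 Ester prodrug given subcutaneously at 10 mg/kg to female CD1 mice. Plasma levels of the released active acid followed over time, with half-life derived for the active drug.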

[2] = Prodrug conversion in CD-1 mouse plasma assessed as AUC (0 to infinity) of 4-(4-((1S,4S,5S)-2-azabicyclo[2.2.1]heptan-5-yl)phenyl)-7-(4-(trifluoromethyl)phenyl)-2-naphthoic acid at 10 mg/kg,sc and measured upto 24 hrs by LC-MS/MS analysis; assay type: ADME, organism-based; parameters: dose 10 mg/kg, time < 24 hrs, route sc; conditions: in vivo
Procedure, shortened: (§1)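 Female CD1 mice given mono-ester prodrug subcutaneously at 10 mg/kg. Released parent acid followed in plasma (peak concentration, t1/2, AUCinf) and total amount excreted in urine.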

[3] = Prodrug conversion in CD-1 mouse plasma assessed as Cmax of 4-(4-((1S,4S,5S)-2-azabicyclo[2.2.1]heptan-5-yl)phenyl)-7-(4-(trifluoromethyl)phenyl)-2-naphthoic acid at 10 mg/kg,sc and measured from 2 to 4 hrs by LC-MS/MS analysis; assay type: ADME, organism-based; parameters: time upper 4 hrs, time lower 2 hrs, dose 10 mg/kg, route sc; conditions: in vivo; procedure, shortened: as §1
Mus musculus [4] = assay: Antiallodynic activity in CCI surgery neuropathic pain Hsd:ICR mouse model assessed as reversal of mechano-allodynia by measuring paw withdrawal threshold at 10 micromol/kg,ip and measured upto 5 days by von frey test; assay type: functional, organism-based; conditions: dose 10.0 µmol/kg, time <= 5.0 day
Procedure, shortened: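 CCI neuropathic pain in adult male Hsd:ICR (CD-1) mice (20–30 g). Single i.p. injection on day 7 after sciatic nerve constriction, at peak pain. Vehicle 10% (Kolliphor HS 15:DMSO 5:95) in saline, 0.2 mL. Paw withdrawal threshold by von Frey filaments on ipsilateral and contralateral hindpaws. Mean ± SD; two-way ANOVA with Dunnett's test versus day 0 and day 7.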

Mus musculus [5] = assay: Antiallodynic activity in CCI surgery neuropathic pain Hsd:ICR mouse model assessed as reversal of mechano-allodynia by measuring paw withdrawal threshold at 10 micromol/kg,po and measured upto 6 hrs by von frey test; assay type: functional, organism-based; conditions: dose 10.0 µmol/kg
Procedure, shortened: (§2)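 CCI neuropathic pain in adult male CD-1 mice. Single oral gavage dose of 10 μmol/kg on day 7 post-surgery. Vehicle 5% DMSO + 10% (Kolliphor HS 15:DMSO 5:95) in 0.5% methylcellulose, 0.2 mL. Von Frey paw withdrawal threshold on both hindpaws. Mean ± SD; two-way ANOVA with Dunnett's test.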

Mus musculus [6] = assay: Antiallodynic activity in CCI surgery neuropathic pain Hsd:ICR mouse model assessed as reversal of mechano-allodynia by measuring paw withdrawal threshold at 10 micromol/kg,po and measured at 1 hrs by von frey test; assay type: functional, organism-based; conditions: dose 10.0 µmol/kg; procedure, shortened: as §2
[7] = Stability in mouse plasma assessed as half life at 1 uM and measured at 120 mins by LC-MS/MS analysis; assay type: ADME, cell-free
[8] = Stability in human plasma assessed as half life at 1 uM and measured at 120 mins by LC-MS/MS analysis; assay type: ADME, cell-free; conditions: 2 h, 1 µM
[9] = Prodrug conversion in CD-1 mouse assessed as 4-(4-((1S,4S,5S)-2-azabicyclo[2.2.1]heptan-5-yl)phenyl)-7-(4-(trifluoromethyl)phenyl)-2-naphthoic acid excretion in urine at 10 mg/kg,sc and measured upto 24 hrs by LC-MS/MS analysis; assay type: ADME, organism-based; conditions: in vivo; procedure, shortened: as §1
[10] = molecular target: T1, P2Y purinoceptor 14 (Homo sapiens) (UniProt Q15391); assay: Displacement of fluorescent tracer 4-(4-(1-(4-(1-(6-(3-carboxylato-4-(3-iminio-3H-xanthen-9-yl)benzamido)hexyl)-4,5-dihydro-1H-pyrrol-3-yl)butyl)piperidin-1-ium-4-yl)phenyl)-7-(4-(trifluoromethyl)phenyl)-2-naphthoate from human P2Y14R stably expressed in CHO cells upto 100 uM by flow cytometry; assay type: cell-based
T1 sequence (whole entry): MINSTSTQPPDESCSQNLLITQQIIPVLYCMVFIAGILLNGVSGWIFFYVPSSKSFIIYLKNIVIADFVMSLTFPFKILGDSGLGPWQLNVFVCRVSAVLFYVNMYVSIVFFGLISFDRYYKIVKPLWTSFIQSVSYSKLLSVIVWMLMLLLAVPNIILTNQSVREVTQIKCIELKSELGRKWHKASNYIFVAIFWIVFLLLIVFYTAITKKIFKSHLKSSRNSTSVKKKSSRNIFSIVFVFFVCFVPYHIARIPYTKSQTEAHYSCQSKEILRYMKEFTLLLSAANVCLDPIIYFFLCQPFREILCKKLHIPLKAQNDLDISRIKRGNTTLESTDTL

[11] = molecular target: T1, P2Y purinoceptor 14 (Homo sapiens); assay: Binding affinity to human P2Y14R stably expressed in CHO cells at 2 to 20000 nM by flow cytometry; assay type: cell-based; conditions: dose 2-20000 nM
Procedure, shortened: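 Whole CHO cells expressing hP2Y14R. Binding of an AlexaFluor-free JaneliaFluor 646 tracer conjugate was tested at final concentrations of 2, 100, 500 and 20,000 nM, under conditions similar to the AlexaFluor488 tracer assay (20 nM). Specific binding was read by flow cytometry.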

P2Y purinoceptor 14 [12] = molecular target: T2, P2Y purinoceptor 14 (Homo sapiens, UniProt Q15391); assay: (§3) Displacement of fluorescent tracer 4-(4-(1-(4-(1-(6-(3-carboxylato-4-(3-iminio-3H-xanthen-9-yl)benzamido)hexyl)-4,5-dihydro-1H-pyrrol-3-yl)butyl)piperidin-1-ium-4-yl)phenyl)-7-(4-(trifluoromethyl)phenyl)-2-naphthoate from human P2Y14R stably expressed in CHO cells by flow cytometry; assay type: cell-based
T2 sequence (Q15391 whole entry): T1 sequence (whole entry)
Procedure, shortened: (§4)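 Whole-cell competitive binding: CHO cells expressing hP2Y14R (or HEK-293 cells expressing mP2Y14R) incubated with AlexaFluor488-labelled antagonist tracer at 20 nM.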

P2Y purinoceptor 14 [13] = molecular target: T2, P2Y purinoceptor 14; assay: as §3, with “cells assessed as inhibition constant” for “cells”; assay type: cell-based; procedure, shortened: as §4

t1/2 [1]: 2.63 h | AUC [2]: 15300 ng·h/mL | Cmax [3]: 2 µg/mL | half-life at 1 µM [7]: 1.5 min | t1/2 [8]: > 720 min | Drug excretion [9]: 1550 ng
Structure (SMILES): CN(C)C(=O)COC(=O)c1cc(-c2ccc([C@H]3C[C@H]4C[C@@H]3CN4)cc2)c2ccc(-c3ccc(C(F)(F)F)cc3)cc2c1
Activity (Mus musculus [4]): Active | Activity (Mus musculus [5]): Active | Activity (Mus musculus [6]): Active

Activity [10]: inactive
Structure (SMILES): O=C(Cc1ccc(C(F)(F)F)cc1)Nc1cccc(-c2nc3cc(Cl)ccc3o2)c1

Structure (SMILES): C[Si]1(C)C2=CC(=[N+]3CCC3)C=CC2=C(c2cc(C(=O)NCCCCCCn3cc(CCCCN4CCC(c5ccc(-c6cc(C(=O)O)cc7cc(-c8ccc(C(F)(F)F)cc8)ccc67)cc5)CC4)nn3)ccc2C(=O)[O-])c2ccc(N3CCC3)cc21
Activity [11]: inactive | IC50 (P2Y purinoceptor 14 [12]): 25.9 µM | Ki (P2Y purinoceptor 14 [13]): 9.24 µM
